Compound activity (PubChem BioAssay)
Sampled rows, rich in hits. Any-hit rate of the full collection: about 2.9%.
AI-2 QS modul: Vibrio harveyi AI-2 quorum sensing modulation | Vibrio harveyi JMH597 AI-2 luminescence/OD600 ratio, 9 h; active compounds read low; strain lacks LuxN and CqsS sensors; 0 = neutral-control median | activity change, % at 7.5 µM | hit rate 0.4% among 300,000 | AID 2094; in the data active means activity change below about -75%, passing the limit was not always enough;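 further: luminescence divided by OD600 gain over 9 h not by final OD600 alone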
Runt-CBFb FRET: blocks binding of human RUNX1 Runt domain to CBFb; Q01196+Q13951; Cerulean-Runt/Venus-CBFb FRET ratio 530/480, 1 h; inhibition, % at 20 µM; hit rate 0.46% among 220,000;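 active means inhibition over about 50% at 20 µM in the single-dose screen, limit read from the data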
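Measured by: fluorescence energy transfer, 422 nm excitation, 530/480 nm emission; Assay system: Cerulean-Runt domain; Medium: Tris pH 7.5 buffer with BSA; Measure: loss of energy transfer signal; Controls: 5 µM unlabeled CBFb as full-inhibition high control; Incubation: protein complex preformed 1 h, compound exposure 1 h, room temperature, dark.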
Runt-SMMHC FRET: blocks binding of human RUNX1 Runt domain to CBFb-SMMHC; hit rate 0.74% among 220,000; inhibition, % at 20 µM; Q01196+Q13951; Cerulean-Runt/Venus-CBFb-SMMHC FRET ratio 530/480, 1 h;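 active means mean inhibition across duplicate retests at 20 µM reaching about 50%, limit read from the data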;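 further: inhibitors lower the FRET ratio by blocking Runt binding to CBFb-SMMHC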
RanGTP-Impb inh: disruptors of Ran-importin-beta complex formation – biochemical, FRET, CFP-Ran, YFP-importin-beta, homogeneous, primary screen; cell-free CFP-Ran/YFP-importin-beta FRET ratio; inhibition, % (test concentration not listed); hit rate 1.1% among 300,000;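 active means more than half of the replicate wells show a fall in the fluorescence ratio signal beyond about 16%, limit read from the data, passing the limit was not always enough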
KLK7 zymogen act: activators of human kallikrein-7 zymogen; P49862; purified proKLK7, EDANS-DABCYL substrate fluorescence; 100% is mature enzyme control, 0% vehicle; activation, % at 7 µM; hit rate 0.9% among 370,000;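 active means activation above the mean of all tested compounds plus 3 SD, computed per campaign excluding outliers beyond control limits, cut at about 13% in these data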
Wee1 degr inh: blocks degradation of human Wee1 kinase; AID 1321; reporter increase, % at 5 µM; P30291; HeLa Luc-Wee1K328M stability, luciferase luminescence; 100% = proteasome inhibitor MG132 effect; hit rate 1.2% among 220,000;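 active means activation above the mean of all tested compounds plus 3 SD, set per screening run, cut at about 8.8% in these data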;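 further: cells exposed to compound for 20 h before luminescence read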
Target sequence (P30291 whole entry K328M): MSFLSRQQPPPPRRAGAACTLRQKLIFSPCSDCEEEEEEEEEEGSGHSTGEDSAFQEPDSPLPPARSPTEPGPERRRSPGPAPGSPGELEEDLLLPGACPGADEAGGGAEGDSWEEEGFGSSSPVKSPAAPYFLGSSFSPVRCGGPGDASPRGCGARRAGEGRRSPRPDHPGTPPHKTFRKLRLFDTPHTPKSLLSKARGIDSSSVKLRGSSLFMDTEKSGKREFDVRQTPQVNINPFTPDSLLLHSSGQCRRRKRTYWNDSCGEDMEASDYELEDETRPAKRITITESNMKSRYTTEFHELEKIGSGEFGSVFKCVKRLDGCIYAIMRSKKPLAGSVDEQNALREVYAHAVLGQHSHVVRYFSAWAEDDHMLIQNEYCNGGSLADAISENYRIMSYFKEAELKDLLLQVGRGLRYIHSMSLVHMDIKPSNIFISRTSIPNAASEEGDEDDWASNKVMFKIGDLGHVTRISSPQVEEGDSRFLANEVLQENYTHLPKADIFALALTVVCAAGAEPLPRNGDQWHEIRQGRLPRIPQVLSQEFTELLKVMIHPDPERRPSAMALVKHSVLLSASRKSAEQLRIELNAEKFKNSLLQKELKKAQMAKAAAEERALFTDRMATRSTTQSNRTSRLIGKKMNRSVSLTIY
Wee1 stab conf: human Wee1 degradation inhibition, confirmation; shares compounds with Wee1 degr inh; HeLa Luc-Wee1K328M degradation, luminescence; vehicle 0%, proteasome-blocked wells 100%; activation, % at 5 µM; hit rate 4% among 1,100; AID 1410; in the data active means activation above about 8.9%
Runt-CBFb TRFRET: Runt-CBFb binding inhibition | shares compounds with Runt-CBFb FRET | TR-FRET RUNX1 Runt domain-CBFb binding | inhibition, % at 20 µM | hit rate 20% among 480 | AID 1502; in the data active means inhibition above about 40%
JMH597 growth rt: retest Vibrio harveyi JMH597 growth inhibition | shares compounds with AI-2 QS modul | OD600 absorbance, 9 h; lacks LuxN and CqsS sensors | growth inhibition, % at 7.5 µM | hit rate 1% among 750 | AID 2726;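 active means every replicate shows growth inhibition above 50%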
BB721 lum counter: retest counter-screen: luminescence loss in constitutive-on quorum sensing strain BB721; inhibition, % at 7.5 µM; hit rate 95% among 750; shares compounds with AI-2 QS modul; Vibrio harveyi BB721 luminescence, 9 h;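 active means inhibition above about 80% in every replicate, not just on average, limit read from the data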
BB721 growth: retest Vibrio harveyi BB721 growth inhibition | OD600 absorbance, 9 h | hit rate 3% among 750 | AID 2728 | growth inhibition, % at 7.5 µM | shares compounds with AI-2 QS modul;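 active means every replicate shows growth inhibition above 50%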
JMH597 AI-2 mod: Vibrio harveyi AI-2 signaling luminescence modulation – JMH597 strain, confirmation | shares compounds with AI-2 QS modul | Vibrio harveyi JMH597 AI-2 quorum sensing luminescence, 9 h; luxN and CqsS knockout, AI-2 only | inhibition, % at 7.5 µM | hit rate 97% among 750 | AID 2736;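 active means every replicate shows more than 75% inhibition of signal versus neutral control wells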
KLK7 act conf: confirmation of human kallikrein-7 zymogen activators; AID 686949; activation, % at 7 µM; hit rate 68% among 3,200; purified proKLK7, EDANS-DABCYL substrate fluorescence; scaled: vehicle 0, mature enzyme 100; shares compounds with KLK7 zymogen act;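 active means activation, as change over the incubation, above the mean of all tested compounds plus 3 SD, cut at about 13% in these data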
EDANS-DABCYL int: optically interferes with EDANS-DABCYL signal, flagging KLK7 hits; hit rate 80% among 3,200; activation, % at 7 µM; shares compounds with KLK7 zymogen act; EDANS-DABCYL substrate fluorescence interference, no enzyme, 4 h; solvent 0%, active enzyme control 100%;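 active means activation above the all-compound mean plus 3 SD, ignoring values outside control-based bounds, cut at about 4.8% in these data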;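 further: value is the 4 h activation minus the activation read at time zero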
A number is an active result; - = inactive; ? = inconclusive; . = not tested or not shown.

SMILES	AI-2 QS modul	Runt-CBFb FRET	Runt-SMMHC FRET	RanGTP-Impb inh	KLK7 zymogen act	Wee1 degr inh	Wee1 stab conf	others
O=C(COc1ccc(F)cc1)c1c(O)cc(O)cc1O	-	-	-	-	-	-	.
CC(=O)N1c2ccccc2C(C)=NCC1C(=O)NC1CCCCC1 (configuration not stated)	.	.	.	.	-	.	.
Clc1ccc2c(N/N=C/c3ccccc3Br)ccnc2c1	-	-	-	-	-	-	.
Cc1ccc(NC(=O)COC(=O)CNC(=O)c2ccc(Br)cc2)c(C)c1	-	-	-	-	-	14.1	-
CC(=O)Nc1ccc(S(=O)(=O)Nc2nc3cc4c(cc3nc2Cl)OCCO4)cc1	-	51	75	-	-	11	-	Runt-CBFb TRFRET=-
Cc1ccc(NC(=O)CCC(=O)c2cccs2)c(O)c1	-82	-	-	-	-	15	-	JMH597 growth rt=-;BB721 lum counter=93;BB721 growth=-;JMH597 AI-2 mod=95
CCc1ccc2[nH]c3nc(C)cc(C)c3c(=O)c2c1	-	58	83	-	-	-	.	Runt-CBFb TRFRET=-
O=C(c1ccc(S(=O)(=O)NCC2CCCO2)cc1)N1CCN(c2ccccc2F)CC1 (configuration not stated)	-	-	-	-	-	26	-
Cc1oc(-c2ccccc2Cl)nc1CS(=O)CC(=O)NCc1ccc2c(c1)OCO2 (configuration not stated)	-	.	.	-	-	.	.
CNc1nc(NCc2ccccc2)c2sccc2n1	.	.	.	.	-	.	.
O=C(NCc1ccccc1F)C1CCCN(S(=O)(=O)N2CCOCC2)C1 (configuration not stated)	-	.	.	-	-	.	.
Cc1ccc2nc(-c3ccc(NC(=S)NC4CC(C)(C)NC(C)(C)C4)cc3)sc2c1	-	-	-	-	-	19.9	-
O=C1C=CC(=O)N1N(c1ccccc1)c1ccccc1	-	72	.	-	-	-	.	Runt-CBFb TRFRET=-
O=C(c1ccc(F)cc1)n1ccc(-c2cnc(-c3ccccc3)s2)n1	-	-	-	-	-	14.6	-
COc1cc(/C=N/Nc2snc(SC)c2C#N)ccc1O	-	-	-	-	-	-	.
CC1(C)Nc2ccccc2C(=O)N1NS(=O)(=O)c1ccccc1	-	-	-	-	75	11	-	KLK7 act conf=46;EDANS-DABCYL int=42
COc1cccc2[nH]c3c(N4CCC(C)CC4)ncnc3c12	-	-	-	-	-	-	.
CCOC(=O)CCCSc1nc2sc3c(c2c(=O)[nH]1)CCC3	-	-	-	?	-	-	.
Cc1ccc(NC(=O)Cn2nnc(-c3ccccc3NC(=O)c3cccs3)n2)cc1	-	-	-	-	-	14	-
C/C(=N\N1CCN(c2ccccc2)CC1)c1ccc(O)cc1	-	.	.	-	-	.	.
COc1cc(C(=O)NCc2nnc(SCC(=O)Nc3nc4ccccc4s3)o2)cc(OC)c1OC	-	53	-	-	-	12	-	Runt-CBFb TRFRET=-
c1coc(-c2nc(-c3ccco3)c(-c3ccco3)nc2-c2ccco2)c1	-	51	-	60	-	-	.	Runt-CBFb TRFRET=-
O=C1c2ccccc2-c2c1cccc2C(=O)N(CCO)CCO	-	75	-	-	-	-	.	Runt-CBFb TRFRET=-
Cc1cc(Nc2ccccc2)c2c([N+](=O)[O-])ccc(C)c2n1	-	-	-	?	-	-	.
O=C(CCc1n[nH]c(=O)[nH]c1=O)Nc1cccc([N+](=O)[O-])c1	-	-	-	-	16	13	-	KLK7 act conf=-;EDANS-DABCYL int=-
SMILES	AI-2 QS modul	Runt-CBFb FRET	Runt-SMMHC FRET	RanGTP-Impb inh	KLK7 zymogen act	Wee1 degr inh	Wee1 stab conf	others
NS(=O)(=O)c1ccc(NC(=O)CN2C(=O)c3ccccc3C2=O)cc1	-84	-	-	-	-	19	-	JMH597 growth rt=-;BB721 lum counter=93;BB721 growth=-;JMH597 AI-2 mod=96
COc1ccc(C(=O)/C=C(\Nc2ccc(F)cc2)c2ccc(OC)cc2OC)c(OC)c1	.	.	.	.	-	.	.
CNC(=S)NNC(=O)c1sc2cc(C(F)(F)F)cnc2c1-c1ccccn1	-	-	-	-	-	-	.
COc1ccc(/C=C(\C#N)C(=O)Nc2cccc3ncccc23)cc1OC	-	69	60	50	-	-	.	Runt-CBFb TRFRET=64
CCOC(=O)CN1CCC(C2(c3cc4ccccc4[nH]3)OCCO2)CC1	.	.	.	.	-	.	.
Cc1ccc2nc(NC(=O)COC(=O)c3ccco3)sc2c1	-92	-	-	-	-	11	-	JMH597 growth rt=-;BB721 lum counter=98;BB721 growth=-;JMH597 AI-2 mod=99
CC1(C)CC(=O)C2=C(C1)OC(N)=C(C#N)C2c1cc2c(cc1[N+](=O)[O-])OCO2 (configuration not stated)	-	-	-	-	108	11	-	KLK7 act conf=65;EDANS-DABCYL int=66
CC(C)c1cccc(C(C)C)c1NC(=O)CNCc1ccccc1F	-	-	-	-	-	-	.
O=C(Nc1ccccc1)c1ccc(F)c(S(=O)(=O)N2CCOCC2)c1	-	-	-	-	-	-	.
COc1cc2c(cc1OC)C(c1cccs1)N(C(=O)c1cccc(S(=O)(=O)N(C)C)c1)CC2 (configuration not stated)	-	-	-	-	-	-	.
CCCCn1c(-c2cccs2)nc2nc3ccccc3nc21	-	-	158	-	-	13	-
CC(C)/C=N/Nc1nc2c(c(=O)n(C)c(=O)n2C)n1C	-	-	-	-	-	12	-
CCOC(=O)c1c(-c2ccccc2)oc2ccc(OC(C)=O)cc12	-	52	-	-	-	13	-	Runt-CBFb TRFRET=-
